Data published in ChEMBL document CHEMBL3632506, “Esters of some non-steroidal anti-inflammatory drugs with cinnamyl alcohol are potent lipoxygenase inhibitors with enhanced anti-inflammatory activity” (Bioorg Med Chem Lett, 2015).
Active and inactive are the calls of the source. The rule behind the calls is not given here.

Columns and labels:
[1] = system: Rattus norvegicus; test: Antiinflammatory activity in rat assessed as reduction of carrageenan-induced paw oedema at 0.15 mmol/kg, ip administered 5 mins before carrageenan challenge measured after 3.5 hrs; assay type: functional
Outline: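 Rat carrageenan-induced paw oedema; compounds given ip at 0.15 mmol/kg body weight. Result expressed as percent inhibition of oedema relative to controls; mean of 6–8 animals; significance by Student's t test.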

[2] = Antioxidant activity assessed as DPPH radical scavenging activity at 0.2 mM after 30 mins; assay type: physicochemical; conditions: 0.5 h, 200 µM
[3] = Inhibition of soybean lipoxygenase assessed as reduction in conversion of sodium linoleate to 13-hydroperoxylinoleic acid up to 7 mins; set-up: species or system Glycine max
[4] = system: Glycine max; test: Competitive inhibition of soybean lipoxygenase 1 mM of sodium linoleate assessed as reduction of 13-hydroperoxylinoleic acid formation up to 7 mins
Outline: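 Soybean lipoxygenase run with linoleic acid at 1 mM, above the saturating substrate concentration, under the same conditions as the standard inhibition assay, to test for competitive inhibition.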

[5] = system: Liver; test: Antioxidant activity in rat hepatic microsomal membrane assessed as inhibition of ferrous ascorbate-induced lipid peroxidation after 45 mins by spectrophotometric analysis; assay type: functional, cell membranes
[6] = system: Rattus norvegicus; test: Antidyslipidemic activity in rat Triton-WR1339-induced hyperlipidemic model assessed as reduction of plasma total cholesterol level at 0.15 mmol/kg, ip after 24 hrs; assay type: functional; set-up: scale not given: the % may be the effect or the level left
Outline: (§1)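 Hyperlipidemia induced in rats by tyloxapol 200 mg/kg ip; compounds given ip at 150 μmol/kg. Serum total cholesterol, triglycerides and LDL-cholesterol compared with hyperlipidemic controls. Groups of six to eight rats; significance by Student's t test.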

[7] = system: Rattus norvegicus; test: Antidyslipidemic activity in rat Triton-WR1339-induced hyperlipidemic model assessed as reduction of plasma triglyceride level at 0.15 mmol/kg, ip after 24 hrs; assay type: functional; set-up: scale not given: the % may be the effect or the level left; outline: as §1
[8] = system: Rattus norvegicus; test: Antidyslipidemic activity in rat Triton-WR1339-induced hyperlipidemic model assessed as reduction of plasma low density lipoprotein cholesterol level at 0.15 mmol/kg, ip after 24 hrs; assay type: functional; set-up: scale not given: the % may be the effect or the level left; outline: as §1
[9] = system: Rattus norvegicus; test: Antiinflammatory activity in rat assessed as reduction of carrageenan-induced paw oedema at 0.30 mmol/kg, ip administered 5 mins before carrageenan challenge measured after 3.5 hrs; assay type: functional

Row | SMILES | inhibition in vivo at 150 µmol/kg [1] | Activity [2] | IC50 [3] | inhibition [4] | inhibition [5] | Activity [6] | Activity [7] | Activity [8] | inhibition in vivo at 300 µmol/kg [9]
1 | O=C(O)Cc1ccccc1Nc1c(Cl)cccc1Cl [DICLOFENAC] | 37% |  |  |  |  |  |  |  | 
2 | O=C(Cc1c[nH]c2ccccc12)OC/C=C/c1ccccc1 | 33% | Not Active | 116 µM | inactive | inactive |  |  |  | 
3 | CC(C(=O)OC/C=C/c1ccccc1)c1cccc(C(=O)c2ccccc2)c1 (stereo unspecified) | 55% | Not Active | 22.5 µM | inactive | inactive |  |  |  | 
4 | O=C(Cc1ccccc1Nc1c(Cl)cccc1Cl)OC/C=C/c1ccccc1 | 53% | Not Active | 78 µM | inactive | inactive | 78.4% | 71.6% | 76.8% | 
5 | COc1ccc2c(c1)c(CC(=O)O)c(C)n2C(=O)c1ccc(Cl)cc1 [INDOMETHACIN] | 42% |  |  |  |  |  |  |  | 
6 | O=C(O)c1ccccc1Nc1cccc(C(F)(F)F)c1 [FLUFENAMIC ACID] | 19% |  |  |  |  |  |  |  | 
7 | O=C(OC/C=C/c1ccccc1)c1ccccc1Nc1cccc(C(F)(F)F)c1 | 48% | Not Active | 9 µM | inactive | inactive | 48.4% | 50.1% | 65.1% | 
8 | COc1ccc2cc([C@H](C)C(=O)OC/C=C/c3ccccc3)ccc2c1 | 60% | Not Active | 40.5 µM | inactive | inactive |  |  |  | 
9 | CC(Cc1ccc(O)c(O)c1)C(C)Cc1ccc(O)c(O)c1 (stereo unspecified) [NORDIHYDROGUAIARETIC ACID] |  |  | 1.3 µM |  |  |  |  |  | 
10 | Cc1c(Cl)cccc1Nc1ccccc1C(=O)O [TOLFENAMIC ACID] | 24% |  |  |  |  |  |  |  | 
11 | Cc1cccc(Nc2ccccc2C(=O)OC/C=C/c2ccccc2)c1C | 62% | Not Active | 38 µM | inactive | inactive |  |  |  | 
12 | Cc1cccc(Nc2ccccc2C(=O)O)c1C [MEFENAMIC ACID] | 44% |  |  |  |  |  |  |  | 
13 | O=C(CCCCC1CCSS1)OC/C=C/c1ccccc1 (stereo unspecified) | 48% | Not Active | 11.3 µM | inactive | inactive |  |  |  | 57%
14 | COc1ccc2cc([C@H](C)C(=O)O)ccc2c1 [NAPROXEN] | 11% |  |  |  |  |  |  |  | 
15 | CC(C)Cc1ccc(C(C)C(=O)OC/C=C/c2ccccc2)cc1 (stereo unspecified) | 46% | Not Active | 6.7 µM | inactive | inactive | 53.3% | 77.5% | 75% | 68%
16 | OC/C=C/c1ccccc1 [CINNAMIC ALCOHOL] | 13% |  | 250 µM |  |  |  |  |  | 
17 | CC(C)Cc1ccc(C(C)C(=O)O)cc1 (stereo unspecified) [IBUPROFEN] | 36% |  |  |  |  |  |  |  | 
18 | COc1ccc2c(c1)c(CC(=O)OC/C=C/c1ccccc1)c(C)n2C(=O)c1ccc(Cl)cc1 | 56% | Not Active | 9 µM | inactive | inactive |  |  |  | 
19 | Cc1c(Cl)cccc1Nc1ccccc1C(=O)OC/C=C/c1ccccc1 | 42% | Not Active | 9.6 µM | inactive | inactive |  |  |  | 
